ChEMBL document CHEMBL3526002, “Tissue distribution and identification of radioactivity components at elimination phase after oral administration of [¹⁴C]CS-1036, an α-amylase inhibitor, to rats” (Drug Metab Dispos, 2013)

Key:
Parameters in all cases: dose 5 mg/kg, dosed compound name [14C]CS-1036, route oral
Conditions in all cases: in vivo
[1] = tested on: Blood; test: Drug uptake in albino F344/DuCrlCrlj rat blood assessed as ng equivalent of CS-1036 at 5 mg/kg, po after 1 hr by liquid scintillation counting; format: ADME, organism-based
Summary of the method: (§1)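 Male F344/DuCrlCrlj rats (159–167 g; n = 3 per time point) received a single oral dose of [14C]CS-1036 at 5 mg/kg. Blood was taken from the abdominal aorta at 1, 4, 8, 24, 72, 168 and 336 h. Radioactivity was counted by LSC with external-standard efficiency correction. Results were converted to ng equivalent of CS-1036/ml using specific activity and sample volume, and reported as mean + S.D.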

[2] = Drug uptake in albino F344/DuCrlCrlj rat skeletal muscle at 5 mg/kg, po after 4 hrs by liquid scintillation counting; format: ADME, organism-based, Muscle tissue
[3] = tested on: Pancreas; test: Drug uptake in albino F344/DuCrlCrlj rat pancreas at 5 mg/kg, po after 24 hrs by liquid scintillation counting; format: ADME, organism-based
[4] = tested on: Kidney; test: Drug uptake in albino F344/DuCrlCrlj rat kidney assessed as ng equivalent of CS-1036 at 5 mg/kg, po after 1 hr by liquid scintillation counting; format: ADME, organism-based
[5] = Drug uptake in albino F344/DuCrlCrlj rat testis at 5 mg/kg, po after 24 hrs by liquid scintillation counting; format: ADME, organism-based
[6] = tested on: Aorta; test: Drug uptake in albino F344/DuCrlCrlj rat aorta at 5 mg/kg, po after 8 hrs by liquid scintillation counting; format: ADME, organism-based
[7] = Drug uptake in albino F344/DuCrlCrlj rat bone marrow at 5 mg/kg, po after 168 hrs by liquid scintillation counting; format: ADME, organism-based
[8] = Drug uptake in albino F344/DuCrlCrlj rat trachea assessed as ng equivalent of CS-1036 at 5 mg/kg, po after 168 hrs by liquid scintillation counting; format: ADME, organism-based
[9] = tested on: Blood; test: Drug uptake in albino F344/DuCrlCrlj rat blood assessed as ng equivalent of CS-1036 at 5 mg/kg, po after 4 hrs by liquid scintillation counting; format: ADME, organism-based; summary of the method: as §1
[10] = tested on: Blood; test: Drug uptake in albino F344/DuCrlCrlj rat blood at 5 mg/kg, po after 24 hrs by liquid scintillation counting; format: ADME, organism-based; summary of the method: as §1
[11] = tested on: Plasma; test: Drug uptake in albino F344/DuCrlCrlj rat plasma assessed as ng equivalent of CS-1036 at 5 mg/kg, po after 8 hrs by liquid scintillation counting; format: ADME, organism-based
[12] = tested on: Harderian gland; test: Drug uptake in albino F344/DuCrlCrlj rat harderian gland at 5 mg/kg, po after 72 hrs by liquid scintillation counting; format: ADME, organism-based
[13] = Drug uptake in albino F344/DuCrlCrlj rat mandibular gland at 5 mg/kg, po after 1 hr by liquid scintillation counting; format: ADME, organism-based
[14] = Drug uptake in albino F344/DuCrlCrlj rat pituitary gland assessed as ng equivalent of CS-1036 at 5 mg/kg, po after 24 hrs by liquid scintillation counting; format: ADME, organism-based
[15] = tested on: Liver; test: Drug uptake in albino F344/DuCrlCrlj rat liver at 5 mg/kg, po after 1 hr by liquid scintillation counting; format: ADME, organism-based
[16] = tested on: Harderian gland; test: Drug uptake in albino F344/DuCrlCrlj rat harderian gland at 5 mg/kg, po after 4 hrs by liquid scintillation counting; format: ADME, organism-based
[17] = tested on: Thymus; test: Drug uptake in albino F344/DuCrlCrlj rat thymus assessed as ng equivalent of CS-1036 at 5 mg/kg, po after 336 hrs by liquid scintillation counting; format: ADME, organism-based
[18] = Drug uptake in albino F344/DuCrlCrlj rat urinary bladder assessed as ng equivalent of CS-1036 at 5 mg/kg, po after 24 hrs by liquid scintillation counting; format: ADME, organism-based
[19] = tested on: Cerebrum; test: Drug uptake in albino F344/DuCrlCrlj rat cerebrum assessed as ng equivalent of CS-1036 at 5 mg/kg, po after 72 hrs by liquid scintillation counting; format: ADME, organism-based
Summary of the method: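 Single oral [14C]CS-1036 at 5 mg/kg was given to male rats (159–167 g; n = 3). Cerebrum was collected after aortic bleeding at 1, 4, 8, 24, 72, 168 or 336 h, weighed, and homogenized in 2 volumes of saline. A 0.5 ml aliquot was solubilized in Soluene-350 and counted by LSC with external-standard correction. Results are in ng equivalent/g tissue from specific activity and sample weight.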

[20] = tested on: Liver; test: Drug uptake in albino F344/DuCrlCrlj rat liver assessed as ng equivalent of CS-1036 at 5 mg/kg, po after 72 hrs by liquid scintillation counting; format: ADME, organism-based
[21] = Drug uptake in albino F344/DuCrlCrlj rat fat assessed as ng equivalent of CS-1036 at 5 mg/kg, po after 4 hrs by liquid scintillation counting; format: ADME, organism-based, Adipose tissue
Summary of the method: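 Male F344/DuCrlCrlj rats (bought at 7 weeks, acclimatized 5–6 days; 159–167 g; n = 3 per time point) received a single oral dose of [14C]CS-1036 at 5 mg/kg. White adipose tissue was collected after abdominal aortic bleeding at 1, 4, 8, 24, 72, 168 or 336 h. Samples were counted by LSC with external-standard efficiency correction. Results were converted to ng equivalents per g from specific activity and sample weight.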

[22] = tested on: Aorta; test: Drug uptake in albino F344/DuCrlCrlj rat aorta at 5 mg/kg, po after 24 hrs by liquid scintillation counting; format: ADME, organism-based
[23] = tested on: Lung; test: Drug uptake in albino F344/DuCrlCrlj rat lung at 5 mg/kg, po after 72 hrs by liquid scintillation counting; format: ADME, organism-based
[24] = Drug uptake in albino F344/DuCrlCrlj rat bone marrow assessed as ng equivalent of CS-1036 at 5 mg/kg, po after 4 hrs by liquid scintillation counting; format: ADME, organism-based
[25] = Drug uptake in albino F344/DuCrlCrlj rat thyroid gland assessed as ng equivalent of CS-1036 at 5 mg/kg, po after 8 hrs by liquid scintillation counting; format: ADME, organism-based
[26] = tested on: Lung; test: Drug uptake in albino F344/DuCrlCrlj rat lung assessed as ng equivalent of CS-1036 at 5 mg/kg, po after 168 hrs by liquid scintillation counting; format: ADME, organism-based
[27] = tested on: Harderian gland; test: Drug uptake in albino F344/DuCrlCrlj rat harderian gland assessed as ng equivalent of CS-1036 at 5 mg/kg, po after 4 hrs by liquid scintillation counting; format: ADME, organism-based
[28] = tested on: Cerebellum; test: Drug uptake in albino F344/DuCrlCrlj rat cerebellum assessed as ng equivalent of CS-1036 at 5 mg/kg, po after 24 hrs by liquid scintillation counting; format: ADME, organism-based
[29] = tested on: Small intestine; test: Drug uptake in albino F344/DuCrlCrlj rat small intestine assessed as ng equivalent of CS-1036 at 5 mg/kg, po after 1 hr by liquid scintillation counting; format: ADME, organism-based
[30] = tested on: Harderian gland; test: Drug uptake in albino F344/DuCrlCrlj rat harderian gland at 5 mg/kg, po after 168 hrs by liquid scintillation counting; format: ADME, organism-based
[31] = Drug uptake in albino F344/DuCrlCrlj rat mandibular gland assessed as ng equivalent of CS-1036 at 5 mg/kg, po after 8 hrs by liquid scintillation counting; format: ADME, organism-based
[32] = Drug uptake in albino F344/DuCrlCrlj rat brown fat assessed as ng equivalent of CS-1036 at 5 mg/kg, po after 24 hrs by liquid scintillation counting; format: ADME, organism-based, Brown adipose tissue

- Radiolabel recovery [1]: 9.5 ngequiv/ml
- Radiolabel recovery [2]: 41.4 ngequiv/g
- Radiolabel recovery [3]: 310 ngequiv/g
- Radiolabel recovery [4]: 102 ngequiv/g
- Radiolabel recovery [5]: 31.4 ngequiv/g
- Radiolabel recovery [6]: 57.3 ngequiv/g
- Radiolabel recovery [7]: 47 ngequiv/g
- Radiolabel recovery [8]: 10.4 ngequiv/g
- Radiolabel recovery [9]: 16.3 ngequiv/ml
- Radiolabel recovery [10]: 35.7 ngequiv/ml
- Radiolabel recovery [11]: 10.8 ngequiv/ml
- Radiolabel recovery [12]: 119 ngequiv/g
- Radiolabel recovery [13]: 43.4 ngequiv/g
- Radiolabel recovery [14]: 33.1 ngequiv/g
- Radiolabel recovery [15]: 346 ngequiv/g
- Radiolabel recovery [16]: 39.1 ngequiv/g
- Radiolabel recovery [17]: 1.96 ngequiv/g
- Radiolabel recovery [18]: 8.6 ngequiv/g
- Radiolabel recovery [19]: 4.88 ngequiv/g
- Radiolabel recovery [20]: 629 ngequiv/g
- Radiolabel recovery [21]: 1.74 ngequiv/g
- Radiolabel recovery [22]: 35.2 ngequiv/g
- Radiolabel recovery [23]: 51.3 ngequiv/g
- Radiolabel recovery [24]: 7.9 ngequiv/g
- Radiolabel recovery [25]: 57.2 ngequiv/g
- Radiolabel recovery [26]: 8.2 ngequiv/g
- Radiolabel recovery [27]: 5.1 ngequiv/g
- Radiolabel recovery [28]: 2.3 ngequiv/g
- Radiolabel recovery [29]: 86500 ngequiv/g
- Radiolabel recovery [30]: 17.1 ngequiv/g
- Radiolabel recovery [31]: 24 ngequiv/g
- Radiolabel recovery [32]: 63 ngequiv/g
Structure (SMILES): C[C@H]1O[C@@H](O[C@H]2[C@H](O)[C@@H](O)[C@@H](O[14C@H]3[14C@H](O)[14CH2]N[14C@@H]3[14CH2]O)O[C@@H]2CO)[C@H](O)[C@@H](O)[C@@H]1O
